Laboratory results reported in PMC7318623 (Chemmedchem, 2020).

Assays:
[1] = biological target: T1, PPARγ (Homo sapiens, UniProt P37231); experiment: PPARγ luciferase transactivation assay; assay type: cell-based
T1 sequence (P37231 238-503 limits assumed): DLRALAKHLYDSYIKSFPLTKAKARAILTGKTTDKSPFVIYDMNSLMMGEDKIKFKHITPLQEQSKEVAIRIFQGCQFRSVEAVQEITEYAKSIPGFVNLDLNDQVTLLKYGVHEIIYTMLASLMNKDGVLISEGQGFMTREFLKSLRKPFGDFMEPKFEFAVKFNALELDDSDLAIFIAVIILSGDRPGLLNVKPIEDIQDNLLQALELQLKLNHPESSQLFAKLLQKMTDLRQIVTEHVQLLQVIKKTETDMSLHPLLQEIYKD

[2] = tested on: K562‐resistant cells; experiment: Induction of cell death by PI FACS analyses, without or with imatinib; assay type: cell-based; conditions: for cell death rate, compound in combination with imatinib: 10 μM compound + 1 μM imatinib
[3] = tested on: COS‐7 cells; experiment: Modified MTT assay; assay type: cell-based, monkey; conditions: non-malignant COS-7 cells
How it was run: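 COS-7 cells seeded 2×10³ per well in triplicate, then 24 h in humidified 5% CO2/95% air at 37 °C before dosing. Test compound added at 20 μM alongside a DMSO vehicle control (DMSO ≤0.1% final) and incubated 72 h. Metabolic activity read by the EZ4U modified MTT (formazan) assay and expressed relative to vehicle control set at 100%. Mean + SD, ≥3 independent experiments, three replicates each.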

Row | SMILES | EC50 [1] | cell death rate, compound in combination with imatinib ([2]; 72 h) | also measured
1 | CCCc1nc2ccc(Br)cc2n1Cc1ccc(-c2ccccc2C(=O)OC)cc1 [6‐Br‐CO2CH3, methyl 4′‐((6‐bromo‐2‐propyl‐1H‐benzo[d]imidazol‐1‐yl)methyl)‐[1,1′‐biphenyl]‐2‐carboxylate] |  | 63% | 
2 | Cc1ccc(NC(=O)c2ccc(CN3CCN(C)CC3)cc2)cc1Nc1nccc(-c2cccnc2)n1 [imatinib, reference compound] |  |  | cell death, imatinib alone ([2]; 1 μM imatinib, K562-resistant (KD225) cells): 10–20%
3 | CCCc1nc2ccccc2n1Cc1ccc(-c2ccccc2C(=O)OC)cc1 [2 b, Methyl 4′‐((2‐propyl‐1H‐benzo[d]imidazol‐1‐yl)methyl)‐[1,1′‐biphenyl]‐2‐carboxylate] |  | 80% | cell death rate, compound alone ([2]; 10 μM compound, 72 h, without imatinib): 21%; PPARγ activation at 20 μM ([1]; compound at 20 μM, relative to pioglitazone 10 μM = 100 %): about 36%; cytotoxicity per se (in words) [3]: did not exert cytotoxicity per se
4 | CCCc1nc2ccccc2n1Cc1ccc(-c2ccccc2C(=O)O)cc1 [3 b, 4′‐((2‐Propyl‐1H‐benzo[d]imidazol‐1‐yl)methyl)‐[1,1′‐biphenyl]‐2‐carboxylic acid] | 6.98 ± 1.06 µM | 31% | 
5 | CCCc1nc2cc(Br)ccc2n1Cc1ccc(-c2ccccc2C(=O)OC)cc1 [5 b, Methyl 4′‐((5‐bromo‐2‐propyl‐1H‐benzo[d]imidazol‐1‐yl)methyl)‐[1,1′‐biphenyl]‐2‐carboxylate] |  | 31% | 

Further lines, with some results ahead:

Row | EC50 [1] | SMILES | cell death rate, compound in combination with imatinib ([2]; 72 h) | also measured
6 | 5.68 ± 1.07 µM | O=C(O)c1ccccc1-c1ccc(Cn2c3ccccc3c3cc(Br)ccc32)cc1 [6 a, 4′‐((3‐Bromo‐9H‐carbazol‐9‐yl)methyl)‐[1,1′‐biphenyl]‐2‐carboxylic acid] |  | 
7 | 4.78 ± 0.79 µM | CCCc1nc2c(C)cc(-c3nc4ccccc4n3C)cc2n1Cc1ccc(-c2ccccc2C(=O)O)cc1 [telmisartan, reference compound] |  | 
8 | 6.86 ± 1.58 µM | CCc1c(C)n(Cc2ccc(-c3ccccc3C(=O)O)cc2)c2ccccc12 [3 c, 4′‐((3‐Ethyl‐2‐methyl‐1H‐indol‐1‐yl)methyl)‐[1,1′‐biphenyl]‐2‐carboxylic acid] |  | 
9 | 9.52 ± 0.74 µM | CCc1c(C)n(Cc2ccc(-c3ccccc3C(=O)O)cc2)c2ccc(Br)cc12 [6 c, 4′‐((5‐Bromo‐3‐ethyl‐2‐methyl‐1H‐indol‐1‐yl)methyl)‐[1,1′‐biphenyl]‐2‐carboxylic acid] |  | 
10 | 10.4 ± 3.9 µM | O=C(O)c1ccccc1-c1ccc(Cn2c3ccccc3c3ccccc32)cc1 [3 a, 4′‐((9H‐Carbazol‐9‐yl)methyl)‐[1,1′‐biphenyl]‐2‐carboxylic acid] |  | 
